Test results reported in ChEMBL document CHEMBL4765352, “Discovery of AdipoRon analogues as novel AMPK activators without inhibiting mitochondrial complex I” (Eur J Med Chem, 2020).
The source made the active and inactive calls. The calls are words filed in the database; no cut-off is given here.

What was measured:
[1] = Metabolic stability in human liver microsomes assessed as intrinsic clearance preincubated for 5 mins followed by NADPH addition and measured up to 45 mins by LC/MS analysis; assay type: ADME, Microsome; conditions: time 50 min, read-out: CLH
Method in brief: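 Compound and liver microsomes in preheated potassium phosphate buffer, held at 37 °C for 5 min. Reaction started with NADPH and stopped at 0, 5, 15, 30 and 45 min with acetonitrile containing tolbutamide internal standard. Samples centrifuged at 6000 rpm for 15 min, supernatant analysed by LC/MS. Ketanserin run as assay control. Performed by a contract lab.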

[2] = Inhibition of mitochondrial complex 1 in human HepG2 cells assessed as increase in ADP/ATP ratio at 10 uM; assay type: cell-based; conditions: hepg2, 10 µM
Method in brief: (§1)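 HepG2 cells treated with 10 μM or 0.5 μM compound, or DMSO. Cellular ADP:ATP and AMP:ATP ratios were measured. Three replicates, given as mean ± SD and compared by Student's t test.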

[3] = organism: Homo sapiens; assay: Activation of AMPK alpha2/beta2/gamma1 (unknown origin)
[4] = Induction of cardiac hypertrophy in normal lean C57BL/6 mouse at 100 mg/kg, ig administered for 4 weeks; assay type: organism-based; conditions: in vivo, po, 672 h
Method in brief: (§2)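 Male C57BL/6 mice, 9 weeks old, dosed intragastrically daily for 4 weeks. After saline perfusion, organ weights and tibia length were recorded. Heart pieces were fixed in 4% paraformaldehyde, embedded in paraffin and stained with periodic acid-Schiff to show glycogen.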

[5] = Toxicity in C57BL/6 mouse assessed as change in heart weight/tibia length ratio at 50 to 200 mg/kg, ig administered for 4 weeks; assay type: organism-based; conditions: in vivo, po, 672 h, dose 50-200 mg/kg
Method in brief: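 Male C57BL/6 mice (6 per group) given 50, 100 or 200 mg/kg intragastrically daily for 4 weeks. Saline-perfused hearts were weighed and examined for gross morphology, with representative hearts chosen by similar body weight. Heart weight was expressed relative to body weight and to tibia length.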

[6] = system: Mus musculus; assay: Antihyperglycemic activity in db/db mouse assessed as improved insulin resistant at 100 mg/kg, ig administered once daily for 9 weeks by ITT; assay type: functional, organism-based
Method in brief: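 db/db mice dosed from 5 weeks of age with 100 mg/kg/day in 0.5% methylcellulose vehicle, for 9 weeks. After a 6 h fast, insulin was injected i.p. at 1.5 mU/g body weight and tail-vein blood glucose followed. Data given as mean ± SEM and compared by two-way ANOVA.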

[7] = Induction of cardiac hypertrophy in db/db mouse at 100 mg/kg, ig administered for 10 weeks; assay type: organism-based; conditions: in vivo, po, 1680 h
[8] = system: H9c2; assay: Activation of AMPK in rat H9C2 cells assessed as increase in phosphorylation of ACC at 1 to 20 uM incubated for 1 to 24 hrs by Western blot analysis; assay type: cell-based; conditions: dose 1-20 µM, time 1-24 hrs
Method in brief: (§3)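 Rat cardiac H9C2 cells treated with a concentration range for 2 h or 4 h, or with 10 μM over a time course. Lysates blotted for phosphorylated and total AMPK and ACC, detected by ECL.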

[9] = Induction of cardiac hypertrophy in normal lean C57BL/6 mouse assessed as increase in cardiac glycogen level at 100 mg/kg, ig administered for 4 weeks by PAS staining based analysis; assay type: organism-based; conditions: in vivo, po, 672 h; method in brief: as §2
[10] = system: C2C12; assay: Activation of AMPK in mouse C2C12 cells assessed as increase in ACC phosphorylation at 10 uM by Western blotting analysis; assay type: cell-based; conditions: filed as activator, time 0.5-24 hrs, TDE = time-dependent effect
Method in brief: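 C2C12 myoblasts differentiated in DMEM with 2% horse serum for 5-7 days until myotubes formed. Treated for 2 h, either at 10 μM or across a concentration range, or at 10 μM over a time course. RIPA lysates (~30 µg protein) blotted for p-AMPK/AMPK and p-ACC/ACC, detected by ECL. The p-AMPK/AMPK ratio is expressed as fold of the DMSO vehicle.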

[11] = system: Mus musculus; assay: Activation of AMPK in normal lean C57BL/6 mouse assessed as increase in phosphorylated ACC level in heart tissue at 100 mg/kg, ig administered for 4 weeks by Western blot analysis; assay type: functional, organism-based
Method in brief: (§4)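 Male C57BL/6 mice, 9 weeks old, dosed intragastrically once daily for 4 weeks alongside vehicle controls. Heart and skeletal muscle were homogenized in RIPA buffer with protease/phosphatase inhibitors and centrifuged at 10,600 g for 20 min. About 30 µg protein was blotted for p-AMPK and p-ACC and detected by ECL.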

[12] = organism: Mus musculus; assay: Improvement in lipid homeostasis in db/db mouse assessed as effect on serum total cholesterol level; assay type: functional, organism-based
[13] = system: H9c2; assay: Activation of AMPK in rat H9C2 cells assessed as increase in phosphorylation of AMPK at 1 to 20 uM incubated for 1 to 24 hrs by Western blot analysis; assay type: cell-based; conditions: dose 1-20 µM, time 1-24 hrs; method in brief: as §3
[14] = Toxicity in db/db mouse assessed as effect on body weight at 100 mg/kg, ig administered for 10 weeks; assay type: organism-based; conditions: in vivo, po, 1680 h
Method in brief: (§5)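 db/db mice, 5 weeks old, grouped by matching baseline blood glucose and body weight. Dosed intragastrically once daily at 100 mg/kg in 0.5% methylcellulose; vehicle-treated db/db and db/m mice served as controls. Body weight and fasting blood glucose measured weekly. Serum ALT and AST measured after 10 weeks. Data given as mean ± SEM.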

[15] = system: Mus musculus; assay: Activation of AMPK in normal lean C57BL/6 mouse assessed as increase in phosphorylated AMPK level in heart tissue at 100 mg/kg, ig administered for 4 weeks by Western blot analysis; assay type: functional, organism-based; method in brief: as §4
[16] = Inhibition of mitochondrial complex 1 in human HepG2 cells assessed as increase in AMP/ATP ratio at 10 uM; assay type: cell-based; conditions: hepg2, 10 µM; method in brief: as §1
[17] = Metabolic stability in ICR/CD-1 mouse liver microsomes assessed as half life preincubated for 5 mins followed by NADPH addition and measured up to 45 mins by LC/MS analysis; assay type: ADME, Microsome; conditions: time 50 min
Method in brief: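 Compound was preincubated with mouse (ICR/CD-1) or human liver microsomes in potassium phosphate buffer at 37 °C for 5 min, then NADPH was added to start the reaction. Samples were quenched with acetonitrile containing tolbutamide internal standard at 0, 5, 15, 30 and 45 min. Parent compound measured by LC/MS; ketanserin served as control.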

[18] = Toxicity in db/db mouse assessed as effect on serum ALT level at 100 mg/kg, ig administered for 10 weeks; assay type: organism-based; conditions: in vivo, po, 1680 h; method in brief: as §5
[19] = system: HepG2; assay: Activation of AMPK in human HepG2 cells assessed as increase in AMPK phosphorylation at 1 to 20 uM measured after 2 to 12 hrs by Western blotting analysis; assay type: cell-based; conditions: filed as activator, dose 1-20 µM, time 2-12 hrs
Method in brief: (§6)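 HepG2 and HuH-7 cells in medium with 10% FBS and penicillin/streptomycin at 37 °C, 5% CO₂. Treated with a range of concentrations for 2 h, or with 10 μM over a time course. Cells lysed in RIPA buffer with protease/phosphatase inhibitors; ~30 µg protein per lane blotted for p-AMPK, AMPK, p-ACC, ACC, with GAPDH or β-actin as loading control. Detected by ECL.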

[20] = system: A549; assay: Activation of AMPK in human A549 cells harboring mutant LKB1; assay type: cell-based
[21] = system: Huh-7; assay: Activation of AMPK in human HuH-7 cells assessed as increase in AMPK phosphorylation at 1 to 20 uM measured after 2 to 12 hrs by Western blotting analysis; assay type: cell-based; conditions: filed as activator, dose 1-20 µM, time 2-12 hrs; method in brief: as §6

- CLint scaled [1]: 18 mL/min/kg
- Activity [3]: inactive
- half-life [17]: 36 min
Structure (SMILES): CC(C)(Oc1ccc(Cl)cc1)C(=O)Nc1ccc(OCc2ccc(C#N)cc2)cc1
- inhibition (INH) [2]: Not Active
- Activity [4]: Non-Toxic
- Activity [5]: Non-Toxic
- Activity [6]: Active
- Activity [7]: Non-Toxic
- Activity [8]: inactive
- Activity [9]: Non-Toxic
- Activity [10]: Tde
- Activity [11]: inactive
- Activity [12]: inactive
- Activity [13]: inactive
- Activity [14]: Non-Toxic
- Activity [15]: inactive
- inhibition (INH) [16]: Not Active
- Activity [18]: Non-Toxic
- Activity [19]: Active
- Activity [20]: inactive
- Activity [21]: Active
